Experimental data from ChEMBL document CHEMBL3414513, “Synthesis and biological evaluation of betulonic acid derivatives as antitumor agents” (Eur J Med Chem, 2015).
Calls of active or inactive are those of the source. No cut-off for these calls is given here.

Legend:
[1] = tested on: MGC-803; experiment: Cytotoxicity against human MGC803 cells after 72 hrs by MTT assay; assay type: functional, cell-based; conditions: for IC50: MGC-803, 72 h
Method in brief: (§1)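 Cancer lines grown in RPMI 1640 with 10% heat-inactivated FBS, 37 °C, 5% CO2. Cells trypsinized at 80-90% confluence, seeded at 2×10^3/well overnight, then given compounds (DMSO stocks diluted in medium) at various concentrations for 72 h at 37 °C. Controls: 0.1% DMSO negative, adriamycin positive. MTT (5 mg/ml) added for 4 h, formazan dissolved in SDS 12 h, A595 read. IC50 from dose-response curves.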

[2] = (§2) Cytotoxicity against human PC3 cells after 72 hrs by MTT assay; assay type: functional, cell-based; conditions: PC-3, 72 h
Method in brief: as §1, with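 “Cells” for “Cancer lines grown in RPMI 1640 with 10% heat-inactivated FBS, 37 °C, 5% CO2. Cells”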

[3] = tested on: PC-3; experiment: as §2; assay type: functional, cell-based
Method in brief: as §1, with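 “Cells” for “Cancer lines grown in RPMI 1640 with 10% heat-inactivated FBS, 37 °C, 5% CO2. Cells”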

[4] = tested on: Bcap37; experiment: Cytotoxicity against human Bcap37 cells after 72 hrs by MTT assay; assay type: functional, cell-based; conditions: for IC50: Bcap37, 72 h; method in brief: as §1
[5] = tested on: A-375; experiment: Cytotoxicity against human A375 cells after 72 hrs by MTT assay; assay type: functional, cell-based; conditions: for IC50: A-375, 72 h; method in brief: as §1
[6] = tested on: MCF7; experiment: Cytotoxicity against human MCF7 cells after 72 hrs by MTT assay; assay type: functional, cell-based; conditions: for IC50: MCF7, 72 h; method in brief: as §1
[7] = tested on: MGC-803; experiment: Selectivity index, ratio of IC50 for mouse NIH/3T3 cells to IC50 for human MGC803 cells; assay type: functional
Method in brief: (§3)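 Index is the IC50 in normal NIH3T3 cells divided by the IC50 in each cancer line. […] HCPT and adriamycin were used as positive controls.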

[8] = tested on: PC-3; experiment: Selectivity index, ratio of IC50 for mouse NIH/3T3 cells to IC50 for human PC3 cells; assay type: functional; method in brief: as §3
[9] = tested on: Bcap37; experiment: Selectivity index, ratio of IC50 for mouse NIH/3T3 cells to IC50 for human Bcap37 cells; assay type: functional; method in brief: as §3
[10] = tested on: A-375; experiment: Selectivity index, ratio of IC50 for mouse NIH/3T3 cells to IC50 for human A375 cells; assay type: functional; method in brief: as §3
[11] = tested on: MCF7; experiment: Selectivity index, ratio of IC50 for mouse NIH/3T3 cells to IC50 for human MCF7 cells; assay type: functional; method in brief: as §3
[12] = tested on: MGC-803; experiment: Induction of apoptosis in human MGC803 cells assessed as appearance of compact condensed and crescent shaped cells at 10 uM after 48 hrs by Hoechst 33258 staining-based fluorescence microscopic analysis; assay type: functional, cell-based
Method in brief: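 MGC-803 cells seeded at 5×10^4 cells/mL in 6-well plates; medium replaced with fresh medium plus 10% FBS and compound (10 µM, 48 h), DMSO negative control. Cells washed, fixed in 4% paraformaldehyde 10 min, stained with Hoechst 33258 for 5 min, washed, then nuclear morphology viewed by fluorescence microscopy (excitation 350 nm, emission 460 nm).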

[13] = tested on: MGC-803; experiment: Induction of apoptosis in human MGC803 cells assessed as DNA fragmentation at 10 uM after 48 hrs by TUNEL assay; assay type: functional, cell-based
Method in brief: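 MGC-803 cells seeded at 5×10^4 cells/mL in 6-well plates; medium replaced with fresh medium plus 10% FBS and compound (10 µM, 48 h), DMSO negative control. Fixed in 4% paraformaldehyde 40 min, permeabilized 2 min on ice, peroxidase quenched (0.3% H2O2/methanol, 20 min RT), TdT/biotin-dUTP 60 min 37 °C, streptavidin-HRP 30 min, then DAB. Brown precipitate under light microscopy scored apoptotic.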

| SMILES | Activity [1] | IC50 [1] | IC50 [2] | Activity [3] | Activity [4] | IC50 [4] | Activity [5] | IC50 [5] | Activity [6] | IC50 [6] | Ratio IC50 [7] | Ratio IC50 [8] | Ratio IC50 [9] | Ratio IC50 [10] | Ratio IC50 [11] | Activity [12] | Activity [13] |
| --- | --- | --- | --- | --- | --- | --- | --- | --- | --- | --- | --- | --- | --- | --- | --- | --- | --- |
| C=C(C)[C@@H]1CC[C@]2(C(=O)OCCCCN(CC)CC)CC[C@]3(C)[C@H](CC[C@@H]4[C@@]5(C)CCC(=O)C(C)(C)[C@@H]5CC[C@]43C)[C@@H]12 | Dose-dependent effect | 3.8 µM | 4.4 µM | Dose-dependent effect | Dose-dependent effect | 5.2 µM | Dose-dependent effect | 9.2 µM | Dose-dependent effect | 7.9 µM | 6.15 | 5.32 | 4.5 | 2.54 | 2.96 |  |  |
| C=C(C)[C@@H]1CC[C@]2(C(=O)OCCN3CCN(C(=O)c4ccccc4C)CC3)CC[C@]3(C)[C@H](CC[C@@H]4[C@@]5(C)CCC(=O)C(C)(C)[C@@H]5CC[C@]43C)[C@@H]12 | Dose-dependent effect | 4.5 µM | 8.7 µM | Dose-dependent effect | Dose-dependent effect | 6.4 µM | Dose-dependent effect | 4.5 µM | Dose-dependent effect | 5.4 µM | 4.69 | 2.43 | 3.3 | 4.69 | 3.91 |  |  |
| C=C(C)[C@@H]1CC[C@]2(C(=O)OCCN3CCN(C(=O)c4ccccc4)CC3)CC[C@]3(C)[C@H](CC[C@@H]4[C@@]5(C)CCC(=O)C(C)(C)[C@@H]5CC[C@]43C)[C@@H]12 | Dose-dependent effect | 5.3 µM | 4.1 µM | Dose-dependent effect | Dose-dependent effect | 7.4 µM | Dose-dependent effect | 6.3 µM | Dose-dependent effect | 4.7 µM | 7.62 | 9.85 | 5.46 | 6.41 | 8.6 |  |  |
| CC[C@@]1(O)C(=O)OCc2c1cc1n(c2=O)Cc2cc3cc(O)ccc3nc2-1 [HYDROXYCAMPTOTHECIN] | Dose-dependent effect | 29.1 µM | 34.5 µM | Dose-dependent effect | Dose-dependent effect | 28.1 µM | Dose-dependent effect | 27.8 µM |  | 48.2 µM |  |  |  |  |  | Active | Active |
| C=C(C)[C@@H]1CC[C@]2(C(=O)OCCCCN3CCCC3)CC[C@]3(C)[C@H](CC[C@@H]4[C@@]5(C)CCC(=O)C(C)(C)[C@@H]5CC[C@]43C)[C@@H]12 | Dose-dependent effect | 4 µM | 6.7 µM | Dose-dependent effect | Dose-dependent effect | 4.7 µM | Dose-dependent effect | 8.5 µM | Dose-dependent effect | 5.4 µM | 7.18 | 4.28 | 6.11 | 3.38 | 5.31 |  |  |
| C=C(C)[C@@H]1CC[C@]2(C(=O)OCCCCN3CCOCC3)CC[C@]3(C)[C@H](CC[C@@H]4[C@@]5(C)CCC(=O)C(C)(C)[C@@H]5CC[C@]43C)[C@@H]12 | Dose-dependent effect | 5.6 µM | 7.2 µM | Dose-dependent effect | Dose-dependent effect | 5.2 µM | Dose-dependent effect | 6.8 µM | Dose-dependent effect | 8.5 µM |  |  |  |  |  |  |  |
| C=C(C)[C@@H]1CC[C@]2(C(=O)OCCN3CCN(C(=O)c4ccc(F)c(F)c4)CC3)CC[C@]3(C)[C@H](CC[C@@H]4[C@@]5(C)CCC(=O)C(C)(C)[C@@H]5CC[C@]43C)[C@@H]12 | Dose-dependent effect | 4.4 µM | 4.6 µM | Dose-dependent effect | Dose-dependent effect | 3.9 µM | Dose-dependent effect | 7.2 µM | Dose-dependent effect | 3.7 µM | 4.2 | 4.02 | 4.74 | 2.57 | 5 |  |  |
| C=C(C)[C@@H]1CC[C@]2(C(=O)OCCN3CCN(C(=O)CCCCCCCC)CC3)CC[C@]3(C)[C@H](CC[C@@H]4[C@@]5(C)CCC(=O)C(C)(C)[C@@H]5CC[C@]43C)[C@@H]12 | Dose-dependent effect | > 20 µM | > 20 µM | Dose-dependent effect | Dose-dependent effect | > 20 µM | Dose-dependent effect | > 20 µM | Dose-dependent effect | 17.6 µM |  |  |  |  |  |  |  |
| C=C(C)[C@@H]1CC[C@]2(C(=O)OCCN3CCCC3)CC[C@]3(C)[C@H](CC[C@@H]4[C@@]5(C)CCC(=O)C(C)(C)[C@@H]5CC[C@]43C)[C@@H]12 | Dose-dependent effect | 10.8 µM | 12.3 µM | Dose-dependent effect | Dose-dependent effect | 10.2 µM | Dose-dependent effect | 9.7 µM | Dose-dependent effect | 9.4 µM |  |  |  |  |  |  |  |
